≈ marks a conversion by molar mass, not a printed value.
Key:
Mus musculus [1] = test: In vivo antitumor activity against P388 Lymphocytic Leukemia in mice at 62 mg/kg expressed as T/C value; type: functional
Mus musculus [2] = test: In vivo antitumor activity against P388 Lymphocytic Leukemia in mice at 15.5 mg/kg expressed as T/C value; type: functional
Mus musculus [3] = test: In vivo antitumor activity against P388 Lymphocytic Leukemia in mice at 31 mg/kg expressed as T/C value; type: functional
Mus musculus [4] = test: In vivo antitumor activity against P388 Lymphocytic Leukemia measured as Survivors on day 5 at 7.75 mg/kg; 6/6; type: functional
Mus musculus [5] = test: In vivo antitumor activity against P388 Lymphocytic Leukemia measured as Survivors on day 5 at 31 mg/kg; 6/6; type: functional
Mus musculus [6] = test: In vivo antitumor activity against P388 Lymphocytic Leukemia measured as survivors on day 5 at 62 mg/kg; 6/6; type: functional
Mus musculus [7] = test: In vivo antitumor activity against P388 Lymphocytic Leukemia measured as Survivors on day 5 at 15.5 mg/kg; 5/6; type: functional
Mus musculus [8] = test: In vivo antitumor activity against P388 Lymphocytic Leukemia in mice at 7.75 mg/kg expressed as T/C value; type: functional
A204 = test: In vitro cytotoxicity against human A204 Rhabdomyosarcoma cell line; type: functional, cell-based
How it was run: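 A204 human rhabdomyosarcoma soft-agarose colony assay. 10^4 trypsin/EDTA-dissociated cells in 0.3% agarose over a 0.5% agarose base, in DMEM with 10% FCS, at 37 °C and 5% CO2. Compound was applied in an upper medium layer on day 1 for 24 h, then washed out. Colonies >60 µm were counted after 7–9 days by tetrazolium stain and image analysis. Quadruplicates with vehicle controls, at least four concentrations up to 100 or 1000 µg/mL. IC50 from a monoexponential least-squares fit over at least three preparations, mean ± SE.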

Mus musculus [9] = test: In vivo antitumor activity against P388 Lymphocytic Leukemia measured as Survivors on day 5 at 71 mg/kg; 5/6; type: functional
Mus musculus [10] = test: In vivo antitumor activity against P388 Lymphocytic Leukemia measured as Survivors on day 5 at 17.75 mg/kg; 5/6; type: functional
Mus musculus [11] = test: In vivo antitumor activity against P388 Lymphocytic Leukemia measured as Survivors on day 5 at 35.5 mg/kg; 6/6; type: functional
Mus musculus [12] = test: In vivo antitumor activity against P388 Lymphocytic Leukemia in mice at 8.88 mg/kg expressed as T/C value; type: functional
Mus musculus [13] = test: In vivo antitumor activity against P388 Lymphocytic Leukemia in mice at 17.75 mg/kg expressed as T/C value; type: functional
Mus musculus [14] = test: In vivo antitumor activity against P388 Lymphocytic Leukemia in mice at 71 mg/kg expressed as T/C value; type: functional
Mus musculus [15] = test: In vivo antitumor activity against P388 Lymphocytic Leukemia in mice at 35.5 mg/kg expressed as T/C value; type: functional
Mus musculus [16] = test: In vivo antitumor activity against P388 Lymphocytic Leukemia measured as Survivors on day 5 at 8.88 mg/kg; 6/6; type: functional
Mus musculus [17] = test: In vivo antitumor activity against P388 Lymphocytic Leukemia measured as Survivors on day 5 at 92 mg/kg; 6/6; type: functional
Mus musculus [18] = test: In vivo antitumor activity against P388 Lymphocytic Leukemia measured as Survivors on day 5 at 23 mg/kg; 6/6; type: functional
Mus musculus [19] = test: In vivo antitumor activity against P388 Lymphocytic Leukemia in mice at 92 mg/kg expressed as T/C value; type: functional
Mus musculus [20] = test: Weight difference when tested in vivo for antitumor activity against P388 Lymphocytic Leukemia; type: functional
Mus musculus [21] = test: In vivo antitumor activity against P388 Lymphocytic Leukemia measured as Survivors on day 5 at 46 mg/kg; 6/6; type: functional
Mus musculus [22] = test: In vivo antitumor activity against P388 Lymphocytic Leukemia in mice at 46 mg/kg expressed as T/C value; type: functional
Mus musculus [23] = test: In vivo antitumor activity against P388 Lymphocytic Leukemia measured as Survivors on day 5 at 11.50 mg/kg; 6/6; type: functional; conditions: dose 11.5 mg/kg
Mus musculus [24] = test: In vivo antitumor activity against P388 Lymphocytic Leukemia in mice at 11.50 mg/kg expressed as T/C value; type: functional; conditions: dose 11.5 mg/kg
Mus musculus [25] = test: In vivo antitumor activity against P388 Lymphocytic Leukemia in mice at 23 mg/kg expressed as T/C value; type: functional
Mus musculus [26] = test: In vivo antitumor activity against P388 Lymphocytic Leukemia in mice at 1500 mg/kg expressed as T/C value; type: functional
Mus musculus [27] = test: In vivo antitumor activity against P388 Lymphocytic Leukemia measured as Survivors on day 5 at 375 mg/kg; 6/6; type: functional
Mus musculus [28] = test: In vivo antitumor activity against P388 Lymphocytic Leukemia in mice at 375 mg/kg expressed as T/C value
Mus musculus [29] = test: In vivo antitumor activity against P388 Lymphocytic Leukemia measured as Survivors on day 5 at 1500 mg/kg; 6/6; type: functional
Mus musculus [30] = test: In vivo antitumor activity against P388 Lymphocytic Leukemia in mice at 750 mg/kg expressed as T/C value; type: functional
Mus musculus [31] = test: In vivo antitumor activity against P388 Lymphocytic Leukemia measured as Survivors on day 5 at 750 mg/kg; 6/6; type: functional
Mus musculus [32] = test: In vivo antitumor activity against P388 Lymphocytic Leukemia measured as Survivors on day 5 at 187.5 mg/kg; 6/6; type: functional
Mus musculus [33] = test: In vivo antitumor activity against P388 Lymphocytic Leukemia in mice at 187.5 mg/kg expressed as T/C value; type: functional
Mus musculus [34] = test: In vivo antitumor activity against P388 Lymphocytic Leukemia measured as Survivors on day 5 at 200 mg/kg, w.r.t. compound 6; 4/4; type: functional
Mus musculus [35] = test: In vivo antitumor activity against P388 Lymphocytic Leukemia in mice at 400 mg/kg expressed as T/C value w.r.t. compound 6; type: functional
Mus musculus [36] = test: In vivo antitumor activity against P388 Lymphocytic Leukemia in mice at 200 mg/kg expressed as T/C value w.r.t. compound 6; type: functional
Mus musculus [37] = test: In vivo antitumor activity against P388 Lymphocytic Leukemia measured as Survivors on day 5 at 800 mg/kg, w.r.t. compound 6; 4/4; type: functional
Mus musculus [38] = test: In vivo antitumor activity against P388 Lymphocytic Leukemia measured as Survivors on day 5 at 400 mg/kg, w.r.t. compound 6; 4/4; type: functional
Mus musculus [39] = test: In vivo antitumor activity against P388 Lymphocytic Leukemia in mice at 800 mg/kg expressed as T/C value w.r.t. compound 6; type: functional

SMILES: CCC(O)(C(=O)OCC1=CC[N+]2([O-])CC[C@H](OC(=O)[C@](O)(CC)c3ccccc3)[C@@H]12)c1ccccc1 (stereo partly specified)
- T/C (Mus musculus [1]): 127%
- T/C (Mus musculus [2]): 100%
- T/C (Mus musculus [3]): 109%
- Survivors (Mus musculus [4]): 6
- Survivors (Mus musculus [5]): 6
- Survivors (Mus musculus [6]): 6
- Survivors (Mus musculus [7]): 5
- T/C (Mus musculus [8]): 106%

SMILES: CC1C(=O)O[C@@H]2CCN3CC=C(COC(=O)C(C)(O)C1(C)O)[C@H]23 (stereo partly specified)
- IC50 (A204): 316 µg/mL (≈ 971 µM)

SMILES: CCC(O)(C(=O)OCC1=CC[N+]2([O-])CC[C@H](OC(=O)[C@@](O)(CC)c3ccccc3)[C@@H]12)c1ccccc1 (stereo partly specified)
- Survivors (Mus musculus [9]): 5
- Survivors (Mus musculus [10]): 5
- Survivors (Mus musculus [11]): 6
- T/C (Mus musculus [12]): 107%
- T/C (Mus musculus [13]): 100%
- T/C (Mus musculus [14]): 109%
- T/C (Mus musculus [15]): 106%
- Survivors (Mus musculus [16]): 6

SMILES: CC(C)C(O)(C(=O)O[C@@H]1CCN2CC[C@H](CO)[C@H]12)C(C)O (stereo partly specified)
- Survivors (Mus musculus [17]): 6
- Survivors (Mus musculus [18]): 6
- T/C (Mus musculus [19]): 98%
- Weight difference (Mus musculus [20]): -1.2
- Survivors (Mus musculus [21]): 6
- T/C (Mus musculus [22]): 105%
- Survivors (Mus musculus [23]): 6
- T/C (Mus musculus [24]): 111%
- T/C (Mus musculus [25]): 107%

SMILES: CC(C)C(O)(C(=O)OCC1CC[N+]2([O-])CC[C@@H](O)[C@@H]12)C(C)O (stereo partly specified)
- T/C (Mus musculus [26]): 106%
- Survivors (Mus musculus [27]): 6
- IC50 (A204): 320 µg/mL (≈ 1010 µM)
- T/C (Mus musculus [28]): 106%
- Survivors (Mus musculus [29]): 6
- T/C (Mus musculus [30]): 95%
- Survivors (Mus musculus [31]): 6
- Survivors (Mus musculus [32]): 6
- T/C (Mus musculus [33]): 94%

SMILES: CC(C)C(O)(C(=O)OC1CCN2CCC(CO)C12)C(C)O (stereo unspecified)
- Survivors (Mus musculus [34]): 4
- T/C (Mus musculus [35]): 123%
- T/C (Mus musculus [36]): 126%
- Survivors (Mus musculus [37]): 4
- Survivors (Mus musculus [38]): 4
- T/C (Mus musculus [39]): 180%

— ChEMBL document CHEMBL1124172 (J Med Chem, 1988)
